The species named for data set [1] is Rattus norvegicus. The experiment in a line: CNS activity in rat assessed as gross behaviour. Format: ADME, organism-based. Particulars: in vivo.
Data set [2] concerns Rattus norvegicus. The experiment in a line: Antifertility activity in rat at 5 mg/day administered for 7 days. Format: functional, organism-based. A digest of the protocol: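 Rat antifertility test: 5 mg/rat/day given for 7 days to two female rats.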

Active and inactive are the calls of the source. No cut-off for these calls is given here.

As to `CCOC(=O)COC1=NN(c2cccc(Cl)c2)CC1`, the Activity result in data set [1] is recorded as “Non-toxic”. For the same compound, in data set [2], the outcome was inactive.
`CCOC(=O)CCCCCOC1=NN(c2cccc(OC)c2)CC1`: the Activity result in data set [1] is on record as “Non-toxic”. Moreover, in data set [2], the result was inactive.
For `O=C1CCN(c2cccc(C(F)(F)F)c2)N1`, in that order: “Non-toxic” and “inactive”.
The like results for `CCOC(=O)COC1=NN(c2cccc(C(F)(F)F)c2)CC1` were, in that order, “Non-toxic” and “inactive”.
As for `COc1cccc(N2CCC(=O)N2)c1`, in data set [1], the Activity result was “Non-toxic”. The outcome in data set [2] was inactive.
For `O=C1CCN(c2cccc(Cl)c2)N1`, in that order: “Non-toxic” and “inactive”.
For `CCCCOc1cccc(N2CCC(=O)N2)c1`, in that order: “Non-toxic” and “inactive”.
For `COc1cccc(N2CCC(=O)N2CCCC(O)c2ccc(F)cc2)c1` (stereo not drawn), in that order: “Non-toxic” and “inactive”.
As to `COc1cccc(N2CCC(=O)N2CCCC(=O)c2ccc(F)cc2)c1`, the Activity result in data set [1] was “Non-toxic”. Also, in data set [2], the outcome was inactive.
